Results on 15 molecules are retold here after paper PMC6217654 (ACS Omega, 2018).

For data set [1], the system named is reserpine-induced hypothermia mice. As to the kind of experiment: Antagonistic effect on reserpine-induced hypothermia in mice. The class given is in vivo. As to conditions: p.o.; for CNS effect (reserpine-induced hypothermia), in words, SAR comparison: mice, data not shown or compared with 64. Summed up:
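Male ddY mice (bought at 6 weeks, 1-week quarantine, ~25 °C). Reserpine 3 mg/kg s.c.; mice with rectal temperature ≤30 °C about 18 h later were used. Test compound in saline p.o. at 5 μmol/kg, TRH at 50 μmol/kg, saline controls. Rectal temperature by thermistor before and up to 7 h post-dose. Trapezoidal AUC0–7h, with saline AUC subtracted. Mean ± SD, ≥3 animals.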

Data set [2] in a line: PK of TRH mimetics in rat, cassette dosing i.v. and p.o. Format: in vivo. As to conditions: for MRT / Vd / clearance / half-life: male, Sprague-Dawley, plasma, iv, 1 umol/kg; for BA: oral 2 μmol/kg vs i.v. 1 μmol/kg. Summed up:
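Cassette dosing in rats (n = 2, 302–364 g). p.o.: 2 μmol/5 mL/kg in DMSO/0.5% methylcellulose 1/4. i.v.: 1 μmol/1 mL/kg in DMSO/propylene glycol 1/1. Heparinized jugular blood; plasma precipitated with methanol/acetonitrile 1/1; LC/MS/MS, ESI positive. t1/2 from terminal phase; MRT by linear trapezoid with monoexponential extrapolation; BA = dose-normalized po/iv AUC ratio. Mean of two animals.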

The nature of data set [3]: Free fraction ratio. The class given is in vitro ADME, rat. As to conditions: in vitro.
A short description of data set [4]: PK of TRH and 79 after oral administration to fasted conscious rats. Format: in vivo, rat. Particulars: male, Wistar, rat, plasma, po, 40 mg/kg. A digest of the protocol: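 Male Wistar rats (10–11 weeks, 230–274 g, n ≥ 4), fasted from the evening before dosing to the 12 h sample. Jugular cannula placed under isoflurane 2–3 days before. Single p.o. dose of 40 mg/4 mL/kg in saline. Heparinized blood (~0.3 mL) drawn via cannula; plasma deproteinized with methanol; HPLC with UV absorbance detection. Cmax, Tmax, AUC0–8h given as mean ± SD.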

For data set [5], the system named is rats with Ara-C-induced cerebellar damage. Kind of data set: Ara-C-induced cerebellar ataxia in rats, open field fall index. The class given is in vivo, rat.
In data set [6] the target is human TRH-R. Particulars: read-out: Ki for human TRH-R; in vitro binding, reported previously; cited from earlier work.
The conditions of data set [7]: cited from earlier work.

Peptide text beside a SMILES is read from it. Where only a bound is given, the exact number is not on record here.

On to `NC(=O)[C@@H]1CCCN1C(=O)[C@H](Cc1cncs1)NC(=O)[C@@H]1CCC(=O)N1` [Compound 56, L-Pyroglutamyl-[3-(thiazol-5-yl)-L-alanyl]-L-prolinamide], for which, in data set [1], the “CNS effect (reserpine-induced hypothermia), in words, SAR comparison” value (shortened to “CNS effect”) is listed as “less than that of 64”.

With `NC(=O)[C@@H]1CSCN1C(=O)[C@H](Cc1cscn1)NC(=O)[C@@H]1CCC(=O)N1` [Compound 57, 3-{N-L-Pyroglutamyl-[3-(thiazol-4-yl)-L-alanyl]}-(4R)-4-thiazolidinecarboxamide] (HELM PEPTIDE1{[Glp].[O=C([C@H](Cc1cscn1)N[*:1])[*:2]].[O=C([C@@H]1CSCN1[*:1])[*:2]].[am]}$$$$V2.0), in data set [1], the “CNS effect” value is “less than that of 64”.

For `NC(=O)[C@@H]1CCCN1C(=O)[C@H](Cc1cscn1)NC(=O)[C@@H]1COC(=O)N1` [Compound 58, {[(4S)-(2-Oxooxazolidine-4-yl)carbonyl]-3-(thiazol-4-yl)-L-alanyl}-L-prolinamide], in data set [1], the “CNS effect” value is “maintained”.

Take `C[C@H]1OC(=O)N(C)[C@@H]1C(=O)N[C@@H](Cc1cscn1)C(=O)N1CCC[C@H]1C(N)=O` [Compound 60, {[(4S,5R)-3,5-Dimethyl-2-oxooxazolidine-4-carbonyl]-3-(thiazol-4-yl)-L-alanyl}-L-prolinamide]: the “CNS effect” value in data set [1] is on record as “decreased the CNS effects”.

Turning to `C[C@H]1OC(=O)N(Cc2ccccc2)[C@@H]1C(=O)N[C@@H](Cc1cscn1)C(=O)N1CCC[C@H]1C(N)=O` [Compound 61, {[(4S,5R)-3-Benzyl-5-Methyl-2-oxooxazolidine-4-carbonyl]-3-(thiazol-4-yl)-L-alanyl}-L-prolinamide], the “CNS effect” value in data set [1] is recorded as “decreased the CNS effects”.

`C[C@H]1OC(=O)N[C@@H]1C(=O)N[C@@H](Cc1cncs1)C(=O)N1CCC[C@H]1C(N)=O` [Compound 62]: the “CNS effect” value in data set [1] was “less than that of 64”.

As for `C[C@H]1OC(=O)N[C@@H]1C(=O)N[C@@H](Cc1cscn1)C(=O)N1CSC[C@H]1C(N)=O` [Compound 63, 3-{N-[(4S,5R)-(5-Methyl-2-oxooxazolidine-4-yl)carbonyl]-3-(thiazol-4-yl)-L-alanyl}-(4R)-4-thiazolidinecarboxamide], the “CNS effect” value in data set [1] is “less than that of 64”.

What is called MRT is a mean duration of stay, worked out from the concentration-time curve. The term half-life denotes the time in which the quantity being followed falls by half. Read a low half-life as fast loss. Turning to `C[C@@H]1OC(=O)N[C@@H]1C(=O)N[C@@H](Cc1cscn1)C(=O)N1CCC[C@H]1C(N)=O` [Compound 64, {[(4S,5S)-(5-Methyl-2-oxooxazolidine-4-yl)carbonyl]-3-(thiazol-4-yl)-L-alanyl}-L-prolinamide], in data set [2], the MRT is 14.3 min, the Vd amounted to 0.19 L/kg, the clearance is 13 mL/min/kg and the half-life came to 13.5 min. This molecule also had a BA in data set [2] of 1.1%. Moreover, the “fu: free fraction ratio in serum” value in data set [3] was greater than 99%.

In data set [2], `C[C@@H]1OC(=O)N[C@@H]1C(=O)N[C@@H](Cc1cscn1)C(=O)N1CSC[C@H]1C(N)=O` [Compound 68, 3-{N-[(4S,5S)-(5-Methyl-2-oxooxazolidine-4-yl)carbonyl]-3-(thiazol-4-yl)-L-alanyl}-(4R)-4-thiazolidinecarboxamide] had an MRT of 11 min, a Vd of 0.16 L/kg, a clearance of 14.2 mL/min/kg and a half-life of 9.8 min. Besides, the “fu: free fraction ratio in serum” value in data set [3] is greater than 99%.

As to `C[C@@H]1OC(=O)N[C@@H]1C(=O)N[C@@H](Cc1cscn1)C(=O)N1CCC[C@H]1C#N` [Compound 69, 1-{N-[(4S,5S)-(5-Methyl-2-oxooxazolidine-4-yl)carbonyl]-3-(thiazol-4-yl)-L-alanyl}-(2S)-2-cyanopyrrolidine], in data set [2], the MRT was 14.6 min, the Vd is 0.25 L/kg, the clearance worked out at 17.4 mL/min/kg and the half-life came to 26.2 min. For the same molecule, the “fu: free fraction ratio in serum” value in data set [3] is listed as greater than 99%.

Regarding `C[C@@H]1OC(=O)N[C@@H]1C(=O)N[C@@H](Cc1cscn1)C(=O)N1CCC[C@H]1C` [Compound 70, 1-{N-[(4S,5S)-(5-Methyl-2-oxooxazolidine-4-yl)carbonyl]-3-(thiazol-4-yl)-L-alanyl}-(2R)-2-methylpyrrolidine], in data set [2], the mean residence time (MRT) was 19.1 min, the Vd was 0.58 L/kg, the clearance was 30.6 mL/min/kg and the half-life worked out at 21.6 min. This molecule showed a BA in data set [2] of 4.7%. In data set [3], the “fu: free fraction ratio in serum” value is greater than 99%.

`C[C@@H]1OC(=O)N[C@@H]1C(=O)N[C@@H](Cc1cncs1)C(=O)N1CCC[C@H]1C` [Compound 71, 1-{N-[(4S,5S)-(5-Methyl-2-oxooxazolidine-4-yl)carbonyl]-3-(thiazol-5-yl)-L-alanyl}-(2R)-2-methylpyrrolidine]: in data set [1], the “CNS effect” value was “less than that of 64”.

On to `C[C@@H]1OC(=O)N[C@@H]1C(=O)N[C@@H](Cc1c[nH]cn1)C(=O)N1CCC[C@H]1C` [Compound 72, 1-{N-[(4S,5S)-(5-Methyl-2-oxooxazolidine-4-yl)carbonyl]-L-histidyl}-(2R)-2-methylpyrrolidine], for which, in data set [1], the “CNS effect” value was “less than that of 64”.

For `C[C@@H]1OC(=O)N[C@@H]1C(=O)N[C@@H](Cc1cscn1)C(=O)N1CCC[C@H]1C(=O)OCc1ccccc1` [Compound 74, {[(4S,5S)-5-Methyl-2-oxooxazolidine-4-carbonyl]-3-(thiazol-4-yl)-L-alanyl}-L-proline Benzyl Ester], the “CNS effect” value in data set [1] is recorded as “less than that of 64”.

What is called AUC(0-t) is the area under the concentration-time curve up to a stated or last time point. A word on the Cmax: it is the maximum level reached in the sampled fluid or tissue. In general, Tmax refers to the time at which the peak concentration occurs. What is called Ki is a dissociation constant, usually derived from enzyme kinetics or from competition with a known ligand. Take `NC(=O)[C@@H]1CCCN1C(=O)[C@H](Cc1cnc[nH]1)NC(=O)[C@@H]1CCC(=O)N1` [TRH, L-pGlu–L-His–L-Pro-NH2, reference compound]: in data set [4], the AUC(0-t) stood at 68 ± 72 ng·h/mL, the highest concentration (Cmax) turned out to be 50 ± 39 ng/mL and the Tmax came to 45 ± 17.4 min. Also, the fall index in data set [5] (10 mg/kg i.v. once, 30 min post-dose, mean ± SE, vehicle 2.06 ± 0.09) is 1.05 ± 0.22. In data set [5] (30 mg/kg i.v. once, 30 min post-dose, mean ± SE, vehicle 2.06 ± 0.09), this molecule came in with a fall index of 0.87 ± 0.17. In addition, the fall index entry in data set [5] (TRH 30, 100 and 300 mg/kg p.o. once daily for 7 days) is “no significant decrease”. In data set [2], this molecule had an MRT of 3.7 min, a Vd of 0.33 L/kg, a clearance of 89.2 mL/min/kg and a half-life of 3 min. For the same molecule, the Ki in data set [6] is 128 nM. Further, the “t1/2 of degradation by the brain homogenate” value in data set [7] is 7.9 min. Further, in data set [1] (79 5 μmol/kg from 2 to 7 h, TRH 50 μmol/kg from 0 to 7 h), the “rectal temperature compared with saline levels” value is “almost the same low rectal temperature profiles as the saline levels”. Moreover, the “rectal temperature ΔAUC0–7h = AUC0–7h(compounds) – AUC0–7h(saline)” value in data set [1] (reserpine-induced hypothermia mice, TRH 50 μmol/kg, 79 5 μmol/kg) was “–4.0 ± 3.3 °C·h”. Besides, the “rectal temperature AUC0–7h” value in data set [1] (reserpine-induced hypothermia mice, TRH 50 μmol/kg, 79 5 μmol/kg, mean ± SD) stood at 201.4 ± 3.3 °C·h.
